Experimental data from ChEMBL document CHEMBL1255307, “Role of the AheABC efflux pump in Aeromonas hydrophila intrinsic multidrug resistance” (2008).
≈ marks a conversion by molar mass, not a printed value. Where a SMILES comes first, the peptide text is derived from it. Bridges are numbered along the chain shown (N, C = ends). [ ]: non-standard residue; d: D form. The star is where a group is joined. NMePhe(4-NMe2) = CN[C@@H](Cc1ccc(N(C)C)cc1)C(=O)O; Pip(4-oxo) = O=C1CCN[C@H](C(=O)O)C1; Picolinoyl(3-OH) = O=C(c1ncccc1O)*; Phg = N[C@H](C(=O)O)c1ccccc1; dAbu = CC[C@@H](N)C(=O)O

Experiments:
Assay type in all cases: functional
[1] = (§1) Antimicrobial activity against Aeromonas hydrophila subsp. hydrophila ATCC 7966 harboring plasmid pEX19Gm by agar dilution method in presence of 64 mg/L efflux pump inhibitor phenylalanine-arginine-beta-naphthylamide
[2] = (§2) Antimicrobial activity against aheB deficient kanamycin-resistant Aeromonas hydrophila subsp. hydrophila ATCC 7966 harboring plasmid pEX19Gm by agar dilution method
Outline: (§3)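 Agar dilution MICs on MH medium, final inoculum about 10^4 CFU per spot. Tested in A. hydrophila ATCC 7966T and E. coli TG1 strains (wild type, ΔaheB::kan or ΔacrAB), each carrying empty pEX19Gm or a pump-encoding plasmid (pEXAheABC, pUCAcrAB). Run at least in triplicate, mode value reported.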

[3] = (§4) Antimicrobial activity against aheB deficient kanamycin-resistant Aeromonas hydrophila subsp. hydrophila ATCC 7966 harboring plasmid pEX19Gm by agar dilution method in presence of 64 mg/L efflux pump inhibitor phenylalanine-arginine-beta-naphthylamide
[4] = (§5) Antimicrobial activity against aheB deficient kanamycin-resistant Aeromonas hydrophila subsp. hydrophila ATCC 7966 harboring AheABC efflux pump by agar dilution method; outline: as §3
[5] = (§6) Antimicrobial activity against aheB-deficient kanamycin-resistant Aeromonas hydrophila subsp. hydrophila ATCC 7966 harboring AheABC efflux pump by agar dilution method in presence of 64 mg/L efflux pump inhibitor phenylalanine-arginine-beta-naphthylamide
Escherichia coli [6] = assay: Antimicrobial activity against Escherichia coli TG1 harboring plasmid pEX19Gm by agar dilution method; outline: as §3
Escherichia coli [7] = assay: Antimicrobial activity against acrAB-deficient Escherichia coli TG1 harboring plasmid pEX19Gm by agar dilution method; outline: as §3
Escherichia coli [8] = assay: Antimicrobial activity against acrAB-deficient Escherichia coli TG1 harboring AcrAB efflux pump by agar dilution method; outline: as §3
Escherichia coli [9] = assay: Antimicrobial activity against acrAB-deficient Escherichia coli TG1 harboring AheABC efflux pump by agar dilution method; outline: as §3
[10] = (§7) Antimicrobial activity against Aeromonas hydrophila subsp. hydrophila ATCC 7966 harboring plasmid pEX19Gm by agar dilution method; outline: as §3
[11] = test system: Aeromonas hydrophila subsp. hydrophila ATCC 7966; assay: as §1
[12] = test system: Aeromonas hydrophila subsp. hydrophila ATCC 7966; assay: as §2; outline: as §3
[13] = test system: Aeromonas hydrophila subsp. hydrophila ATCC 7966; assay: as §4
[14] = test system: Aeromonas hydrophila subsp. hydrophila ATCC 7966; assay: as §5; outline: as §3
[15] = test system: Aeromonas hydrophila subsp. hydrophila ATCC 7966; assay: as §6
[16] = test system: Aeromonas hydrophila subsp. hydrophila ATCC 7966; assay: as §7; outline: as §3

| Compound | MIC [1] [µg/mL] | MIC [2] [µg/mL] | MIC [3] [µg/mL] | MIC [4] [µg/mL] | MIC [5] [µg/mL] | MIC (Escherichia coli [6]) [µg/mL] | MIC (Escherichia coli [7]) [µg/mL] | MIC (Escherichia coli [8]) [µg/mL] | MIC (Escherichia coli [9]) [µg/mL] | MIC [10] [µg/mL] | MIC [11] [µg/mL] | MIC [12] [µg/mL] | MIC [13] [µg/mL] | MIC [14] [µg/mL] | MIC [15] [µg/mL] | MIC [16] [µg/mL] |
| --- | --- | --- | --- | --- | --- | --- | --- | --- | --- | --- | --- | --- | --- | --- | --- | --- |
| CC(=O)O[C@H]1C[C@@]2(C)[C@@H](C[C@@H](O)[C@H]3[C@@]4(C)CC[C@@H](O)[C@@H](C)[C@@H]4CC[C@@]32C)/C1=C(\CCC=C(C)C)C(=O)O [FUSIDIC ACID] | 2 | 64 (≈ 124 µM) | 1 | 256 (≈ 495 µM) | 8 | 512 (≈ 991 µM) | 2 (≈ 3.87 µM) | 512 (≈ 991 µM) | 128 (≈ 248 µM) | 128 (≈ 248 µM) | – | – | – | – | – | – |
| CCN1CCN(C(=O)N[C@@H](C(=O)N[C@@H]2C(=O)N3C(C(=O)O)=C(CSc4nnnn4C)CS[C@H]23)c2ccc(O)cc2)C(=O)C1=O [CEFOPERAZONE] | 0.25 | 0.06 (≈ 0.0929 µM) | 0.06 | 2 (≈ 3.1 µM) | 2 | 0.25 (≈ 0.387 µM) | 0.03 (≈ 0.0465 µM) | 8 (≈ 12.4 µM) | 0.06 (≈ 0.0929 µM) | 0.25 (≈ 0.387 µM) | – | – | – | – | – | – |
| CO/N=C(\C(=O)N[C@@H]1C(=O)N2C(C(=O)O)=C(COC(N)=O)CS[C@H]12)c1ccco1 [CEFUROXIME] | 1 | 0.25 (≈ 0.589 µM) | 0.25 | 4 (≈ 9.43 µM) | 4 | 4 (≈ 9.43 µM) | 0.5 (≈ 1.18 µM) | 8 (≈ 18.9 µM) | 2 (≈ 4.71 µM) | 1 (≈ 2.36 µM) | – | – | – | – | – | – |
| CC[C@H]1NC(=O)[C@@H](NC(=O)c2ncccc2O)[C@@H](C)OC(=O)[C@H](c2ccccc2)NC(=O)[C@@H]2CC(=O)CCN2C(=O)[C@H](Cc2ccc(N(C)C)cc2)N(C)C(=O)[C@@H]2CCCN2C1=O [PRISTINAMYCIN 1A] ({Picolinoyl(3-OH)}-T[dAbu]P[NMePhe(4-NMe2)][Pip(4-oxo)][Phg]; ester 1-C) | 2 | 8 (≈ 9.23 µM) | 1 | 128 (≈ 148 µM) | 4 | 64 (≈ 73.8 µM) | 4 (≈ 4.61 µM) | 64 (≈ 73.8 µM) | 64 (≈ 73.8 µM) | 32 (≈ 36.9 µM) | – | – | – | – | – | – |
| CN(C)c1ccc2cc3ccc(N(C)C)cc3nc2c1 [ACRIDINE ORANGE] | 256 | 256 (≈ 965 µM) | 128 | 1020 (≈ 3860 µM) | 256 | > 1020 | 128 (≈ 482 µM) | > 1020 | 256 (≈ 965 µM) | 512 (≈ 1930 µM) | – | – | – | – | – | – |
| COc1cc(Cc2cnc(N)nc2N)cc(OC)c1OC [TRIMETHOPRIM] | 8 | 8 (≈ 27.6 µM) | 4 | 32 (≈ 110 µM) | 16 | 0.2 (≈ 0.689 µM) | 0.05 (≈ 0.172 µM) | 0.05 (≈ 0.172 µM) | 0.05 (≈ 0.172 µM) | 16 (≈ 55.1 µM) | – | – | – | – | – | – |
| CN(C)c1ccc(O)c2c1C[C@H]1C[C@H]3[C@H](N(C)C)C(O)=C(C(N)=O)C(=O)[C@@]3(O)C(O)=C1C2=O [MINOCYCLINE] | 0.5 | 0.4 (≈ 0.874 µM) | 0.25 | 2 (≈ 4.37 µM) | 1 | 1 (≈ 2.19 µM) | 0.12 (≈ 0.262 µM) | 2 (≈ 4.37 µM) | 1 (≈ 2.19 µM) | 1 (≈ 2.19 µM) | – | – | – | – | – | – |
| CC[n+]1c(-c2ccccc2)c2cc(N)ccc2c2ccc(N)cc21.[Br-] [HOMIDIUM BROMIDE] | 128 | 64 | 64 | 512 | 512 | 512 | 2 | 512 | 64 | 128 | – | – | – | – | – | – |
| TRIBUTYLSTANNANYL | – | – | – | – | – | > 1020 | 4 | > 1020 | 16 | – | 2 | 16 | 2 | 256 | 4 | 32 |
| CCC[C@@H]1C[C@@H](C(=O)N[C@@H]([C@H]2O[C@H](SC)[C@H](O)[C@@H](O)[C@H]2O)[C@@H](C)O)N(C)C1 [LINCOMYCIN] | 128 | 64 (≈ 157 µM) | 64 | 256 (≈ 630 µM) | 256 | 1020 (≈ 2520 µM) | 64 (≈ 157 µM) | > 1020 | 512 (≈ 1260 µM) | 128 (≈ 315 µM) | – | – | – | – | – | – |
| CO[C@H]1/C=C/O[C@@]2(C)Oc3c(C)c(O)c4c(O)c(c(/C=N/N5CCN(C)CC5)c(O)c4c3C2=O)NC(=O)/C(C)=C\C=C\[C@H](C)[C@H](O)[C@@H](C)[C@@H](O)[C@@H](C)[C@H](OC(C)=O)[C@@H]1C [RIFAMPIN] | 0.06 | 1 (≈ 1.22 µM) | 0.03 | 4 (≈ 4.86 µM) | 0.12 | 16 (≈ 19.4 µM) | 8 (≈ 9.72 µM) | 16 (≈ 19.4 µM) | 8 (≈ 9.72 µM) | 2 (≈ 2.43 µM) | – | – | – | – | – | – |
| CC[C@H]1OC(=O)[C@H](C)[C@@H](O[C@H]2C[C@@](C)(OC)[C@@H](O)[C@H](C)O2)[C@H](C)[C@@H](O[C@@H]2O[C@H](C)C[C@H](N(C)C)[C@H]2O)[C@](C)(O)C[C@@H](C)C(=O)[C@H](C)[C@@H](O)[C@]1(C)O [ERYTHROMYCIN] | 2 | 8 (≈ 10.9 µM) | 1 | 64 (≈ 87.2 µM) | 2 | 64 (≈ 87.2 µM) | 1 (≈ 1.36 µM) | 128 (≈ 174 µM) | 32 (≈ 43.6 µM) | 16 (≈ 21.8 µM) | – | – | – | – | – | – |
